In ChEMBL document CHEMBL5506039, “Discovery and Optimization of Tambjamines as a Novel Class of Antileishmanial Agents” (J Med Chem, 2024):

Tests used:
[1] = Therapeutic index, ratio of EC50 for mouse J774.A1 cells to EC50 for antileishmanial activity against Leishmania mexicana MNYC/BZ/62/M379 amastigotes expressing red-shifted firefly luciferase from integrated ribosomal (28S) RNA locus infected in mouse J774.A1 cells; format: toxicity, cell-based; details: read-out: TI
[2] = Cytotoxicity against mouse J774.A1 cells assessed as reduction in cell survival measured after 96 hrs by SYBR Green II dye based analysis; format: toxicity
Method in brief: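 Uninfected J774A.1 macrophages, 1 × 10⁴ cells/well in DMEM/10% HI-FBS, reattached 3 h, then exposed to compounds for 96 h. DNA content read after lysis with SYBR Green II (1:1000 in 1% Triton/PBS), 1 h dark at room temperature, fluorescence Ex 485/Em 535.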

[3] = Cytotoxicity against mouse J774.A1 cells assessed as cell survival at 0.1 uM measured after 96 hrs by SYBR Green II dye based analysis relative to control; format: toxicity; details: read-out: Survival
Method in brief: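 Uninfected J774A.1 mouse macrophages were plated at 1 × 10⁴ cells/well in DMEM with 10% heat-inactivated FBS and left 3 h at 37 °C to reattach. Compounds were added from DMSO, and analogues were screened at 0.1 μM. After 96 h at 37 °C in 5% CO₂, medium was removed. SYBR Green II (1:1000 in 1% Triton/PBS) was added for 1 h in the dark at room temperature, and fluorescence was read at Ex 485/Em 535 as a DNA-content measure of viability.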

[4] = Therapeutic index, ratio of IC50 for human HepG2 cells to EC50 for antileishmanial activity against Leishmania donovani amastigotes expressing red-shifted firefly luciferase from integrated ribosomal (28S) RNA locus infected in mouse J774.A1 cells; format: toxicity, cell-based; details: read-out: TI
Method in brief: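 TI computed as HepG2 IC50 divided by L. donovani EC50. HepG2: MTT assay with 48 h exposure to 10–0.15 μg/mL (1.6-fold dilutions), triplicates, sigmoidal variable-slope fit. Amastigotes: J774A.1 macrophages infected with RS-luciferase promastigotes at 10:1, washed after 24 h, then 96 h compound exposure (3-fold dilutions, 10 μM–1 nM) in MEM/10% HI-FBS at 37 °C, 5% CO₂; luciferase readout.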

Leishmania mexicana [5] = assay: Antileishmanial activity against Leishmania mexicana MNYC/BZ/62/M379 amastigotes expressing red-shifted firefly luciferase from integrated ribosomal (28S) RNA locus infected in mouse J774.A1 cells assessed as parasite survival at 0.1 uM measured after 96 hrs by luminescence based analysis relative to control; format: functional; details: MNYC/BZ/62/M379, J774.A1
Leishmania mexicana [6] = assay: Antileishmanial activity against Leishmania mexicana MNYC/BZ/62/M379 amastigotes expressing red-shifted firefly luciferase from integrated ribosomal (28S) RNA locus infected in mouse J774.A1 cells assessed as reduction in parasite survival measured after 96 hrs by luminescence based analysis; format: functional, organism-based; details: MNYC/BZ/62/M379, J774.A1, 96 h
Method in brief: (§1)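 J774A.1 macrophages infected with stationary-phase luciferase-expressing promastigotes at 10:1 parasites:macrophage, overnight at 37 °C, 5% CO₂. Non-internalized parasites washed off and 1 × 10⁴ cells/well replated in MEM/10% HI-FBS. Compounds in DMSO added as serial 3-fold dilutions (typically 10 μM–1 nM) for 96 h. Luciferase luminescence read; EC50 from log-transformed sigmoidal variable-slope fit. Mean ± SD of ≥2 independent experiments.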

Leishmania donovani = assay: Antileishmanial activity against Leishmania donovani amastigotes expressing red-shifted firefly luciferase from integrated ribosomal (28S) RNA locus infected in mouse J774.A1 cells assessed as reduction in parasite growth measured after 96 hrs by luminescence based analysis; format: functional, organism-based; details: J774.A1, 96 h; method in brief: as §1
[7] = Metabolic stability in pre-warmed pooled human liver microsomes assessed as half life at 1 uM measured upto 60 mins by LC-MS analysis; format: ADME, Microsome
Method in brief: (§2)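 Compound at 1 μM final with 0.5 mg/mL pooled human or mouse liver microsomes, 1.3 mM NADP and 3.3 mM MgCl₂ in 100 mM potassium phosphate, pH 7.4. Reaction started with 1 U/mL G6PD at 37 °C with shaking.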

[8] = Metabolic stability in pre-warmed pooled mouse liver microsomes assessed as half life at 1 uM measured upto 60 mins by LC-MS analysis; format: ADME, Microsome; method in brief: as §2

Compound	selectivity ratio [1]	EC50 at 96 h [2]	viability at 96 h, 0.1 µM [3]	selectivity ratio [4]	survival at 0.1 µM (Leishmania mexicana [5])	EC50 (Leishmania mexicana [6])	EC50 (Leishmania donovani)	half-life at 1 µM [7]	half-life at 1 µM [8]
CCC1=C/C(=C\NC23CC4CC(CC(C4)C2)C3)N=C1c1ccc[nH]1	24	0.884 µM	50%	168	11.3%	0.0375 µM	0.0905 µM		
COC1=CC(c2ccc[nH]2)=N/C1=C\Nc1ccc(Cl)c(Cl)c1.Cl	> 10	> 1 µM	67.5%		23.8%	0.1 µM		56.2 min	
COC1=CC(c2ccc[nH]2)=N/C1=C\Nc1ccc(Oc2ccc(OC)cc2)cc1	> 15	> 1 µM	50.2%		8.65%	0.066 µM		> 60 min	30.1 min
COC1=CC(c2ccc(Cc3ccc(OC)cc3)[nH]2)=N/C1=C\NC12CC3CC(CC(C3)C1)C2.Cl	> 88	> 1 µM	59.6%		-0.05%	0.0113 µM		> 60 min	> 60 min
COC1=CC(c2ccc(Cc3ccc(OC)cc3)[nH]2)=N/C1=C\NC1CCCCCCC1.Cl	35	0.547 µM	84.8%		-0.11%	0.0158 µM		50.8 min	
COC1=CC(c2ccc[nH]2)=N/C1=C\N[C@H]1CC[C@H](NC(=O)OC(C)(C)C)CC1	34	2.99 µM	51.1%		28.3%	0.0877 µM		8.45 min	9.71 min
Cl.FC(F)(F)Oc1ccc(OC2=CC(c3ccc[nH]3)=N/C2=C\NC23CC4CC(CC(C4)C2)C3)cc1	8.6	0.353 µM	80.7%		35.7%	0.041 µM		> 60 min	> 60 min
COC1=CC(c2ccc[nH]2)=N/C1=C\Nc1ccc(C)cc1.Cl	4.2	0.171 µM	50.8%		5.49%	0.041 µM		30 min	28.9 min
CCc1ccc(C2=N/C(=C\NC3CCCCCC3)C(OC)=C2)[nH]1.Cl	14	0.512 µM	52.5%		0.3%	0.0371 µM		> 60 min	
COc1ccc(Oc2ccc(N/C=C3\N=C(c4ccc[nH]4)C4=C3CCCC4)cc2)cc1.Cl			62.5%		89.8%			> 60 min	> 60 min
Cc1ccc(Oc2ccc(N/C=C3\N=C(c4ccc[nH]4)C4=C3CCCC4)cc2)cc1.Cl			58.2%		102%			> 60 min	> 60 min
C(/NCC1CCCCCC1)=C1/N=C(c2ccc[nH]2)C2=C1CCCC2.Cl			75%		16.1%			> 60 min	> 60 min
COC1=CC(c2ccc[nH]2)=N/C1=C\Nc1ccccc1	14	1.04 µM	72.8%		14.3%	0.073 µM	0.226 µM		
COC1=CC(c2ccc(Cc3ccc(OC)cc3)[nH]2)=N/C1=C\NC1CCCCCC1.Cl	59	0.959 µM	84.6%		-0.11%	0.0162 µM		25.6 min	
COC1=CC(c2ccc[nH]2)=N/C1=C\Nc1ccc2c(c1)OCCO2.Cl	> 31	> 1 µM	77.3%		9.03%	0.032 µM		> 60 min	15.8 min
COC1=CC(c2ccc[nH]2)=N/C1=C\Nc1cccc(OC(F)(F)F)c1.Cl	14	0.76 µM	83.7%		11.4%	0.054 µM		> 60 min	15.8 min
CCc1c[nH]c(C2=N/C(=C\NC3CCCCCC3)C(C)=C2C)c1.Cl	11	1.33 µM	63.3%		23.8%	0.117 µM		> 60 min	11 min
COC1=CC(c2ccc(Cc3ccc(OC)cc3)[nH]2)=N/C1=C\NC1CCCCC1.Cl	42	0.946 µM	84.6%		0.01%	0.0226 µM		19.7 min	
COC1=CC(c2ccc[nH]2)=N/C1=C\Nc1ccc(OC(F)(F)F)cc1.Cl	> 14	> 1 µM	89.6%		18.9%	0.0725 µM		> 60 min	
COC1=CC(c2ccc(Cc3ccc(OC)cc3)[nH]2)=N/C1=C\NC1CCCC1.Cl	30	0.717 µM	86.6%		1.4%	0.0238 µM		11.7 min	
COC1=CC(c2ccc(-c3ccc(OC)cc3)[nH]2)=N/C1=C\NC1CCCCCC1.Cl	24	0.45 µM	77.3%		-0.02%	0.0188 µM		> 60 min	> 60 min
COC1=CC(c2ccc[nH]2)=N/C1=C\Nc1cccc(Cl)c1.Cl	6.2	0.57 µM	65.3%		13.6%	0.0915 µM		> 60 min	
